Results on 10 molecules are retold here after paper PMC2966122 (The Journal of Biological Chemistry, 2010).

A short description of assay [1]: Glycan array binding of FITC-labeled galectins. Particulars: for Affinity for sialylated (and sulfated) galactosides on the array: site B; for Glycans bound on the array (overall): all glycans of the array; for Glycans bound on the array: 200 μg/ml galectin. The essentials: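 The printed array carries 406 glycans, six spots each, on NHS-activated glass. FITC-galectins at 200 μg/ml in Tris-buffered saline pH 7.4 (2 mM CaCl2, 2 mM MgCl2, 1% BSA, 0.05% Tween 20) were incubated 60 min at room temperature in the dark under a coverslip, then washed and dried. Slides were scanned at 488 nm and read as RFU (ceiling 40,000). Highest and lowest spots were dropped and the remaining four averaged.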

A short description of a further assay: Fluorescence anisotropy. The class given is binding. Particulars: for Affinity for 3-sialylated galactosides: probes 6–9 (6–8 for Xenopus); for Affinity for 3-sialylated galactosides / Affinity for GlcNAcβ1–3-substituted galactosides: relative to human wild type galectin-3; for Affinity for GlcNAcβ1–3-substituted galactosides: probes 9–15; for Binding to glycans where LacNAc or Galβ1–3GlcNAc is likely in site C-D: e.g. probes 2, 3, 7 and 8. The essentials: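 Equilibrium fluorescence anisotropy with 0.1 μM fluorescein-tagged saccharide probe (15 probes) titrated with 0.05–80 μM lactose-freed galectin. Read at room temperature and after incubation on ice (about 4 °C), ex 485/em 520 nm. Kd derived from the binding curve using probe-alone (A0) and saturated (Amax) anisotropy, with Amax extrapolated for partial curves. Not detected if anisotropy stayed ≤50 mA at 50 μM galectin.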
On the technique in general: In fluorescence polarisation assays a small probe gives low polarisation when free and higher when bound to something large.

Assay [2] relates to intracellular anti-apoptotic effect. Conditions: cited from earlier work.
In assay [3] the test system is N-Ras to K-Ras activation. Particulars: cited from earlier work.
The next assay deals with SKBR3 cells. Kind of assay: Localization of EGFP-galectin-3 and mutants in transfected cells. The class given is cell-based, human. Conditions: EGFP fusion protein; for Entry into vesicles: stably transfected. The essentials:
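SKBR3 breast cancer cells were Lipofectamine-transfected with pEGFP-C1 EGFP-galectin-3 constructs and grown in RPMI 1640/10% FBS with 1 mg/ml G418 for ≥2 weeks to obtain stable lines. Cells were grown 1–2 days on coverslips, fixed in 4% paraformaldehyde, mounted with DAPI and viewed by epifluorescence microscopy. Fluorescent vesicles (dots) per cell were counted in 300 cells per construct.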

For the next assay, the system named is TNFα-primed neutrophils. Put plainly: NADPH oxidase activation of TNFα-primed neutrophils. Type of assay: cell-based, human. Conditions: for Activation of primed neutrophils (release of oxygen radicals): dose response relative to wild type galectin-3 run in parallel, up to 3.5 μM. The essentials: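 Human neutrophils (1 × 10^7/ml) were primed 20 min at 37 °C with TNFα 10 ng/ml. Tubes held 10^6 cells and were equilibrated 5 min at 37 °C before galectin was added. Chemiluminescence was recorded continuously. Extracellular superoxide was read with HRP (4 units) plus isoluminol (6 × 10^-5 M). Intracellular ROS was read with SOD (50 units), catalase (2000 units) and luminol (2 × 10^-5 M). Peak responses were normalized to the parallel 3.5 μM wild-type peak.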

For assay [4], the system named is neutrophils. Put plainly: Galectin binding to neutrophils. The class given is cell-based, human. Particulars: FITC-labeled galectin 40 μg/ml. The essentials:
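Human blood neutrophils from buffy coats (dextran sedimentation, Ficoll-Paque) were pretreated at 37 °C with or without TNFα, or held at 4 °C without it. They were then incubated 1 h at 4 or 37 °C with FITC-galectin (40 μg/ml) and washed twice in PBS/0.02% NaN3/EDTA. Flow cytometry gave geometric mean fluorescence from three neutrophil batches (mean, S.E.), with paired one-tailed t tests.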

For another assay, the system named is MDCK cells. Particulars: EGFP fusion protein in MDCK cells; cited from earlier work.
For assay [5] the following is noted: cited from earlier work.
For a further assay, the system named is Shigella bacteria. Particulars: cited from earlier work.
Assay [6] concerns neutrophils. Conditions: cited from earlier work.
The conditions of assay [7]: cited from earlier work. This is another data set of the same source.
For assay [8] the following is noted: cited from earlier work. This is another data set of the same source.
For assay [9] the following is noted: compared with human galectin-3; cited from earlier work.

As for “A146Q: Human galectin-3 point mutant in site B, Ala-146 to Gln”, the “Affinity for glycans with GalNAcα in site B on the array” value in assay [1] (but not those with Galα (blood group B type)) is given as “selective loss of affinity”. Besides, in “Fluorescence anisotropy”, the “Affinity for 3-sialylated galactosides” value is “slightly reduced affinity” and the “Affinity for GlcNAcβ1–3-substituted galactosides” value is listed as “retained affinity, albeit lower”.
For “G182A: Human galectin-3 point mutant near site C, Gly-182 to Ala”, the “Binding to Galβ1–3GlcNAc containing glycans on the array” value in assay [1] (relative to wild type) is reported as “preferentially, although not exclusively, lost binding”. For the same molecule, in assay [2], the Intracellular anti-apoptotic effect result was “lost”. Besides, the “Induction of a shift from N-Ras to K-Ras activation” value in assay [3] is “lost”. Further, in the assay on SKBR3 cells, the Entry into vesicles result was “much fewer in number per cell”.
Turning to “K176L/N180T: Human galectin-3 double mutant obtained by a mistake in primer design”, the “Affinity for some of the longer GlcNAcβ-extended galactosides” value in the assay “Fluorescence anisotropy” (compared with K176L) is listed as “slightly increased affinity”. Moreover, in the assay on TNFα-primed neutrophils (TNFα-primed neutrophils), the “Concentration inducing significant neutrophil activation” value is at most 0.2 µM. Besides, the “Activation of primed neutrophils (release of oxygen radicals)” value in the assay on TNFα-primed neutrophils is listed as “clearly increased potency”.
Consider “K176L: Human galectin-3 point mutant in site B, Lys-176 to Leu”, for which, in assay [1] (relative to wild type), the “Affinity for sialylated (and sulfated) galactosides on the array” value is “lost affinity”. In the assay on neutrophils [4], the “Binding to primed and non-primed neutrophils” value is listed as “about equally well”; the “Increase in binding after TNFα priming” value was 30–50%. For the same molecule, in the assay “Fluorescence anisotropy”, the “Affinity for 3-sialylated galactosides” value is on record as “lost affinity” and the “Affinity for GlcNAcβ1–3-substituted galactosides” value is “significantly better than wild type galectin-3”. Besides, the “Activation of primed neutrophils (release of oxygen radicals)” value with TNFα-primed neutrophils was “clearly increased potency”.
For “R144S: Human galectin-3 point mutant in site B, Arg-144 to Ser”, the “Affinity for sialylated (and sulfated) galactosides on the array” value in assay [1] (relative to wild type) is “lost affinity”. In “Fluorescence anisotropy” (probe 5 (A-tetrasaccharide), relative to wild type), the “Affinity for the GalNAcα extended galactoside” value is reported as “increased affinity”. In addition, in the assay “Fluorescence anisotropy”, the “Affinity for 3-sialylated galactosides” value was “lost affinity” and the “Affinity for GlcNAcβ1–3-substituted galactosides” value was “lost affinity”.
In the case of “R186I: Human galectin-3 mutant replacing Arg-186 with Ile, as found in galectin-8N”, in assay [1], the “Glycans bound on the array (overall)” value is on record as “bound a few more glycans”. For the same molecule, the “Background binding, maximum” value in assay [1] (remaining 227 glycans not expected to bind galectins) stood at 2674 RFU. Further, the “Binding to glycans where LacNAc or Galβ1–3GlcNAc is likely in site C-D” value in “Fluorescence anisotropy” is listed as “lost binding”. The “Affinity for glycans with Lac in site C-D” value in “Fluorescence anisotropy” (relative to wild type) was “retained reduced affinity”.
Consider “R186S: Human galectin-3 mutant replacing Arg-186 with Ser (site D)”, for which the “Vesicle entry and apical targeting of glycoproteins” value in the assay with MDCK cells was “did not enter vesicles and did not direct apical targeting of glycoproteins”. For the same molecule, the “Glycans bound on the array (overall)” value in assay [1] is reported as “bound only one glycan”. In the assay on neutrophils [4], the “Binding to primed and non-primed neutrophils” value is “did not bind any of the neutrophil preparations”. In addition, the “Binding to glycans where LacNAc or Galβ1–3GlcNAc is likely in site C-D” value in the assay “Fluorescence anisotropy” is reported as “lost binding”. The “Affinity for glycans with Lac in site C-D” value in “Fluorescence anisotropy” (relative to wild type) was “retained reduced affinity”. Also, in [5], the “Ability to bind human serum glycoproteins” value is recorded as “completely lost the ability to bind human serum glycoproteins”. The “Accumulation around invading Shigella bacteria” value with Shigella bacteria is recorded as “did not accumulate around invading Shigella bacteria”. In addition, in the assay with neutrophils [6], the “Ability to promote the phagocytosis of apoptotic cells by neutrophils” value was “lost”. In the assay with SKBR3 cells, the Entry into vesicles result was “not visible in vesicles”.
With “wild type galectin-3: Recombinant human galectin-3 produced in E. coli; expressed as EGFP fusion in SKBR3 cells”, in assay [1] (compared with NeuAc), the “Binding of galactosides with 3-linked N-glycoloyl neuraminic acid (NeuGc)” value is “equally well”. In addition, the “Glycans bound on the array” value in assay [1] (glycans with a LacNAc available for binding in site C-D) is 45 of 94; in [1] (glycans with available Galβ1–3GlcNAc), 15 of 36; in assay [1] (glycans with only Galβ1–3GalNAc available), “did not bind at all”; in [1] (glycans with only lactose available), 6 of 24. Also, the “Affinity for Galβ1–3GalNAc lower than for LacNAc” value in assay [7] is 10–50 fold. Besides, in the assay on neutrophils [4], the “Binding to primed and non-primed neutrophils” value is recorded as “about equally well”. For the same molecule, in the assay with neutrophils [4], the “Increase in binding after TNFα priming” value is 30–50%. Besides, the “Enhancement of binding affinity by addition of GalNAcα1–3 or Galα1–3” value in assay [8] is recorded as 10–25 fold. Also, the Entry into vesicles entry in the assay with SKBR3 cells is reported as “entered vesicles in some of the cells”. In addition, the “Cells with dots (galectin containing vesicles)” value with SKBR3 cells (depending on how confluent the cells were) is recorded as 15–30 % of cells.

B1: Rat galectin-3: Rat galectin-3 orthologue, not available for study here; literature data (protein, UniProt P08699 2-262, looked up)
Galectin-3: ADGFSLNDALAGSGNPNPQGWPGAWGNQPGAGGYPGASYPGAYPGQAPPGGYPGQAPPSAYPGPTGPSAYPGPTAPGAYPGPTAPGAFPGQPGGPGAYPSAPGAYPSAPGAYPATGPFGAPTGPLTVPYDMPLPGGVMPRMLITIIGTVKPNANSITLNFKKGNDIAFHFNPRFNENNRRVIVCNTKQDNNWGREERQSAFPFESGKPFKIQVLVEADHFKVAVNDVHLLQYNHRMKNLREISQLGIIGDITLTSASHAMI
With B1, the “Lower affinity for NeuAcα2–3Lac” value in assay [9] is about 5 fold.

B2: Mouse galectin-3: Recombinant mouse galectin-3 orthologue (protein, UniProt P16110 2-264, looked up)
Galectin-3: ADSFSLNDALAGSGNPNPQGYPGAWGNQPGAGGYPGAAYPGAYPGQAPPGAYPGQAPPGAYPGQAPPSAYPGPTAPGAYPGPTAPGAYPGQPAPGAFPGQPGAPGAYPQCSGGYPAAGPYGVPAGPLTVPYDLPLPGGVMPRMLITIMGTVKPNANRIVLDFRRGNDVAFHFNPRFNENNRRVIVCNTKQDNNWGKEERQSAFPFESGKPFKIQVLVEADHFKVAVNDAHLLQYNHRMKNLREISQLGISGDITLTSANHAMI
For B2, the “Affinity for GlcNAcβ1–3-substituted galactosides” value in “Fluorescence anisotropy” is “lower affinity for all the saccharide probes tested and most significantly for the ones extended by GlcNAcβ”. Moreover, in the assay “Fluorescence anisotropy” (relative to human galectin-3), the “Affinity for all the saccharide probes tested” value was “lower affinity”.
